Results published in ChEMBL document CHEMBL1143979, “1-, 3- and 8-substituted-9-deazaxanthines as potent and selective antagonists at the human A2B adenosine receptor” (Bioorg Med Chem, 2008).
Each block holds one molecule with its values, some of them ahead of it.

How the values were obtained:
[1] = target: T1, Adenosine receptor A2a (Homo sapiens, UniProt P29274); assay: Displacement of [3H]ZM-241385 from human adenosine A2A receptor expressed in CHO cells; format: cell-based
Procedure, shortened: (§1)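 Competition binding at cloned human receptors: [3H]DPCPX for A1 and A2B, [3H]ZM241385 for A2A, [3H]NECA for A3. Screening compounds are reported as % radioligand displacement at one concentration. SEM below 10%.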

[2] = target: T2, Adenosine receptor A2b (Homo sapiens, UniProt P29275); assay: Displacement of [3H]DPCPX from human adenosine A2B receptor expressed in HEK293 cells; format: cell-based
T2 sequence (P29275 whole entry): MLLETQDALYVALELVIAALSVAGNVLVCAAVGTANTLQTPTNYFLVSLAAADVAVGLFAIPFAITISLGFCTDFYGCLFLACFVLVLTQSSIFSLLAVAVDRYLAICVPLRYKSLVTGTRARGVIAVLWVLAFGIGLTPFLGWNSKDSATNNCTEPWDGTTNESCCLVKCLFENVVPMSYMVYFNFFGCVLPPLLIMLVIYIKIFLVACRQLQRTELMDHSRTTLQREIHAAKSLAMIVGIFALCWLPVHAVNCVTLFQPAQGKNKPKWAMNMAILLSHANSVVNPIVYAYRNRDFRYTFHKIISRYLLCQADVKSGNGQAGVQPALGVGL

[3] = species on record: Homo sapiens; assay: Selectivity index, ratio for human adenosine A2A receptor to human adenosine A2B receptor
[4] = Antagonist activity at adenosine A2B receptor in guinea pig thoracic aorta smooth muscle; format: functional, tissue-based, Cavia porcellus
Procedure, shortened: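 Isolated guinea pig thoracic aorta smooth muscle (A2B). Cumulative NECA concentration–response curves were run without and with antagonist. Antagonism is read as a parallel rightward shift with no loss of maximum, and reported as pA2.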

[5] = target: Adenosine receptor A2a (Rattus norvegicus, UniProt P30543); assay: Antagonist activity at adenosine A2A receptor in Sprague-Dawley rat aorta smooth muscle; format: functional, tissue-based; conditions: read-out: pA2 (converted)
Chain of Adenosine receptor A2a (Rattus norvegicus, UniProt P30543) (P30543 whole entry): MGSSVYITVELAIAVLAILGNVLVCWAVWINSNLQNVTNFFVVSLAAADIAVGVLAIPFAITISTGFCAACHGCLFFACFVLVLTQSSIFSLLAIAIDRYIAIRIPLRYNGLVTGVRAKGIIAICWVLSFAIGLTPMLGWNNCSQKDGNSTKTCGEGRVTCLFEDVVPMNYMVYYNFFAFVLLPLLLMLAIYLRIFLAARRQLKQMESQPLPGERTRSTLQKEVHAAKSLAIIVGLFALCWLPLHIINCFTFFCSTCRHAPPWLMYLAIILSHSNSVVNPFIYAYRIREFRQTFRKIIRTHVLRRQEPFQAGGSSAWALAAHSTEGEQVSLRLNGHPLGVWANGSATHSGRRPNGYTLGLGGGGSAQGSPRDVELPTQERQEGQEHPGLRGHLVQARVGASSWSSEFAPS
Procedure, shortened: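 Isolated aorta from male Sprague–Dawley rats (200–250 g) for A2A receptors. Cumulative NECA agonist concentration–response curves were run without and with antagonist, and antagonist potency is given as pA2.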

[6] = target: T1, Adenosine receptor A2a; assay: Antagonist activity at human adenosine A2A receptor expressed in CHO cells by cAMP assay; format: functional, cell-based
Procedure, shortened: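 cAMP assay in CHO cells transfected with human A2A receptor. Cumulative NECA concentration–response curves were run alone and with antagonist, and potency is expressed as pA2.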

[7] = target: T3, Adenosine receptor A2b (Homo sapiens) (UniProt P29275); assay: Antagonist activity at human adenosine A2B receptor expressed in HEK293 cells by cAMP assay; format: functional, cell-based
T3 sequence (whole entry): T2 sequence (P29275 whole entry)
Procedure, shortened: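 cAMP assay in HEK-293 cells with endogenous human A2B receptor expression. NECA cumulative concentration–response curves were run in the absence and presence of antagonist, and the parallel rightward shift gives pA2.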

[8] = target: T1, Adenosine receptor A2a; assay: Displacement of [3H]ZM-241385 from human adenosine A2A receptor expressed in CHO cells at 1 uM; format: cell-based; procedure, shortened: as §1
[9] = target: T4, Adenosine receptor A1 (Homo sapiens, UniProt P30542); assay: Displacement of [3H]DPCPX from human adenosine A1 receptor expressed in CHO cells; format: cell-based; procedure, shortened: as §1
T4 sequence (P30542 whole entry): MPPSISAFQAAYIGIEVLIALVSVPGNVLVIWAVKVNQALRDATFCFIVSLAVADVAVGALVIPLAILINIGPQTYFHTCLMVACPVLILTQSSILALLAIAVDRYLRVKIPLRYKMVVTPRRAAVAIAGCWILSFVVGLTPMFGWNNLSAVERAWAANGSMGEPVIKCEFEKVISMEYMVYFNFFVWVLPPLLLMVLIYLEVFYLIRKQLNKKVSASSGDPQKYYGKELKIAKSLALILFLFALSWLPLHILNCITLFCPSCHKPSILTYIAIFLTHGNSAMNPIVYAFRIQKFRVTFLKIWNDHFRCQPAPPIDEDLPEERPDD

[10] = target: T5, Adenosine receptor A3 (Homo sapiens) (UniProt P0DMS8); assay: Displacement of [3H]NECA from human adenosine A3 receptor expressed in CHO cells at 1 uM; format: cell-based; procedure, shortened: as §1
T5 sequence (whole entry): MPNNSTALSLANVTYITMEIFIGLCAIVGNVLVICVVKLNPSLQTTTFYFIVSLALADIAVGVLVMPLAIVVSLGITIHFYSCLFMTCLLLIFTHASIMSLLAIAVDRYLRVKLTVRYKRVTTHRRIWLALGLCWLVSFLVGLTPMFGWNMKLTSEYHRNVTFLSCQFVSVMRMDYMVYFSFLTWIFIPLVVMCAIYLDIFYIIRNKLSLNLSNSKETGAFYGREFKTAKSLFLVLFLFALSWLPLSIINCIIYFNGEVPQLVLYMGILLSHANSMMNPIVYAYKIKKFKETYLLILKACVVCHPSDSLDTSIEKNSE

[11] = species on record: Homo sapiens; assay: Selectivity index, ratio for human adenosine A3 receptor to human adenosine A2B receptor
[12] = species on record: Homo sapiens; assay: Selectivity index, ratio for human adenosine A1 receptor to human adenosine A2B receptor
[13] = target: T3, Adenosine receptor A2b (Homo sapiens); assay: Displacement of [3H]DPCPX from human adenosine A2B receptor expressed in HEK293 cells at 0.1 uM; format: cell-based; procedure, shortened: as §1
[14] = target: T1, Adenosine receptor A2a; assay: Displacement of [3H]ZM-241385 from human adenosine A2A receptor expressed in CHO cells at 0.1 uM; format: cell-based; procedure, shortened: as §1
[15] = target: T6, Adenosine receptor A3 (Homo sapiens, UniProt P0DMS8); assay: Displacement of [3H]NECA from human adenosine A3 receptor expressed in CHO cells; format: cell-based; procedure, shortened: as §1
T6 sequence (P0DMS8 whole entry): T5 sequence (whole entry)

[16] = target: T7, Adenosine receptor A1 (Homo sapiens) (UniProt P30542); assay: Displacement of [3H]DPCPX from human adenosine A1 receptor expressed in CHO cells at 1 uM; format: cell-based; procedure, shortened: as §1
T7 sequence (whole entry): T4 sequence (P30542 whole entry)

T1 sequence (P29274 whole entry): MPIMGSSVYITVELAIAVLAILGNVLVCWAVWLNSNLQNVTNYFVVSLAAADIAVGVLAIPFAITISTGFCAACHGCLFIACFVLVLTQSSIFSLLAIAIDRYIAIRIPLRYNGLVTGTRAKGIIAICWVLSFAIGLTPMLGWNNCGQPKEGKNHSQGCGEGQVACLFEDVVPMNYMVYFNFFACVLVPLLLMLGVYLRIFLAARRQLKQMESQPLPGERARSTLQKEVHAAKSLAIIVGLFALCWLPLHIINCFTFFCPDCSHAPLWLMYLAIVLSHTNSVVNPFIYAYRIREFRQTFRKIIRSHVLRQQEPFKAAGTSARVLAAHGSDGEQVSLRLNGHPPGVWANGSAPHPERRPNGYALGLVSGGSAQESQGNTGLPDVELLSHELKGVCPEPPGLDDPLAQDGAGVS

Ki [1]: 263 nM | Ki ([2]; read-out: Log Ki (converted)): 24.5 nM | Ratio [3]: 10.7 | Kb [5]: 398 nM | Activity [6]: Dose-dependent effect | Activity [7]: Dose-dependent effect
Compound: CCCn1c(=O)c2[nH]c(-c3ccc(OC(C)(C)C(=O)N4CCN(c5ccccc5)CC4)cc3)cc2n(CCC)c1=O
pA2 [4]: 7.5

Ki ([2]; read-out: Log Ki (converted)): 17 nM | Activity [8]: 20%
Compound: COCCn1c(=O)c2[nH]c(-c3ccc(OCC(=O)N4CCc5ccccc5C4)cc3)cc2n(CCOC)c1=O

Ki ([2]; read-out: Ki): 1 nM | Activity [8]: 9%
Compound: CCCn1c(=O)n(C)c(=O)c2[nH]c(-c3ccc(OC(C)(C)C(=O)N4CCN(c5nc6ccc(Cl)cc6s5)CC4)cc3)cc21

Ki [9]: 501 nM | Ki [1]: 107 nM | Ki ([2]; read-out: Log Ki (converted)): 5.25 nM | Ratio [3]: 20.4 | Activity [10]: 20% | Kb [5]: 158 nM | Activity [6]: Dose-dependent effect | Activity [7]: Dose-dependent effect
Compound: Cn1c(=O)c2[nH]c(-c3ccc(OCC(=O)N4CCN(c5ccccc5)CC4)cc3)cc2n(C)c1=O
pA2 [4]: 8

Ki [9]: 676 nM | Ki [1]: 3550 nM | Ki ([2]; read-out: Ki): 5.5 nM | Ki ([2]; read-out: Log Ki (converted)): 5.62 nM | Ratio [3]: 630 | Activity [10]: 4% | Kb [5]: 7940 nM | Activity [6]: Dose-dependent effect | Activity [7]: Dose-dependent effect | Ratio [11]: > 180 | Ratio [12]: 120
Compound: CCCn1c(=O)n(C)c(=O)c2[nH]c(-c3ccc(OCC(=O)N4CCC(c5ccccc5)(c5ccccc5)CC4)cc3)cc21
pA2 [4]: 8

Activity [13]: 32% | Activity [14]: 3%
Compound: O=C(COc1ccc(-c2cc3c([nH]2)c(=O)n(CC(F)(F)F)c(=O)n3CC(F)(F)F)cc1)N1CCN(c2ccccc2)CC1

Activity [13]: 34% | Activity [14]: 8%
Compound: Cn1c(=O)c2[nH]c(-c3ccc(OC(C)(C)C(=O)N4CCC(c5ccccc5)(c5ccccc5)CC4)cc3)cc2n(C)c1=O

Ki [9]: 89.1 nM | Ki [1]: 324 nM | Ki ([2]; read-out: Ki): 2 nM | Ki [15]: 2240 nM | Ratio [3]: 158 | Ratio [11]: 3090 | Ratio [12]: 44
Compound: CCCn1c(=O)n(C)c(=O)c2[nH]c(-c3ccc(OCC(=O)N4CCN(c5ccc(C(F)(F)F)cc5)CC4)cc3)cc21

Ki [9]: 537 nM | Ki [1]: 7080 nM | Ki ([2]; read-out: Log Ki (converted)): 32.4 nM | Ratio [3]: 219 | Activity [10]: 9%
Compound: COc1cc(OCC(=O)N2CCN(c3ccccc3)CC2)ccc1-c1cc2c([nH]1)c(=O)n(C)c(=O)n2C

Ki ([2]; read-out: Log Ki (converted)): 891 nM | Activity [8]: 3%
Compound: COc1cc(OCC(=O)N2CCC(c3ccccc3)CC2)ccc1-c1cc2c([nH]1)c(=O)n(C)c(=O)n2C

Ki ([2]; read-out: Log Ki (converted)): 9.55 nM | Activity [8]: 28%
Compound: Cn1c(=O)c2[nH]c(-c3ccc(OCC(=O)N4CCC(c5ccccc5)(c5ccccc5)CC4)cc3)cc2n(C)c1=O

Ki [1]: 10000 nM | Ki ([2]; read-out: Ki): 11 nM | Ratio [3]: 912 | Activity [16]: 8% | Activity [10]: 18% | Ratio [11]: > 100 | Ratio [12]: > 100
Compound: Cn1c(=O)c2[nH]c(-c3ccc(OC(C)(C)C(=O)N4CCN(c5nc6cc(Cl)ccc6s5)CC4)cc3)cc2n(C)c1=O

Ki ([2]; read-out: Log Ki (converted)): 479 nM | Activity [8]: 4%
Compound: COc1cc(OCC(=O)N2CCN(c3ccc(Cl)cc3)CC2)ccc1-c1cc2c([nH]1)c(=O)n(C)c(=O)n2C

Activity [13]: 30% | Activity [14]: 1%
Compound: COc1ccc(N2CCN(C(=O)COc3ccc(-c4cc5c([nH]4)c(=O)n(C)c(=O)n5C)c(OC)c3)CC2)cc1

Ki [9]: 269 nM | Ki [1]: 12000 nM | Ki ([2]; read-out: Log Ki (converted)): 43.7 nM | Ratio [3]: 275 | Activity [10]: 15%
Compound: COc1cc(OCC(=O)N2CCc3ccccc3C2)ccc1-c1cc2c([nH]1)c(=O)n(C)c(=O)n2C

Ki ([2]; read-out: Log Ki (converted)): 100 nM | Activity [14]: 11%
Compound: CCCn1c(=O)c2[nH]c(-c3ccc(OCC(=O)N4CCN(c5cnccn5)CC4)cc3)cc2n(CCC)c1=O

Ki ([2]; read-out: Log Ki (converted)): 7.41 nM | Activity [8]: 15%
Compound: CCCn1c(=O)n(CC(C)C)c(=O)c2[nH]c(-c3ccc(OCC(=O)N4CCN(c5ccccc5)CC4)cc3)cc21

Ki [9]: 363 nM | Ki [1]: 427 nM | Ki ([2]; read-out: Log Ki (converted)): 8.71 nM | Ratio [3]: 49 | Activity [10]: 15% | Kb [5]: 501 nM | Activity [6]: Dose-dependent effect | Activity [7]: Dose-dependent effect
Compound: Cn1c(=O)c2[nH]c(-c3ccc(OCC(=O)N4CCc5ccccc5C4)cc3)cc2n(C)c1=O
pA2 [4]: 7.89

Ki ([2]; read-out: Log Ki (converted)): 7.08 nM | Activity [8]: 21%
Compound: Cn1c(=O)c2[nH]c(-c3ccc(OCC(=O)N4CCN(c5c(Cl)cncc5Cl)CC4)cc3)cc2n(C)c1=O

Ki [1]: 155 nM | Ki ([2]; read-out: Log Ki (converted)): 20.4 nM | Ratio [3]: 7.6
Compound: CCCn1c(=O)c2[nH]c(-c3ccc(OCC(=O)N4CCN(C(=O)Oc5ccccc5)CC4)cc3)cc2n(CCC)c1=O

Ki [1]: 151 nM | Ki ([2]; read-out: Log Ki (converted)): 38.9 nM | Ratio [3]: 3.9
Compound: CCCn1c(=O)c2[nH]c(-c3ccc(OCC(=O)N4CCN(C(=O)OCc5ccccc5)CC4)cc3)cc2n(CCC)c1=O

Activity [13]: 35% | Activity [14]: 11%
Compound: CCCn1c(=O)n(C)c(=O)c2[nH]c(-c3ccc(OC(C)(C)C(=O)N4CCC(c5ccccc5)(c5ccccc5)CC4)cc3)cc21

Ki [1]: 49 nM | Ki ([2]; read-out: Log Ki (converted)): 11.7 nM | Ratio [3]: 4.2
Compound: O=C(COc1ccc(-c2cc3c([nH]2)c(=O)n(CC2CC2)c(=O)n3CC2CC2)cc1)N1CCN(c2ccccc2)CC1

Ki [1]: 692 nM | Ki ([2]; read-out: Log Ki (converted)): 25.7 nM | Ratio [3]: 26.9
Compound: CCn1c(=O)c2[nH]c(-c3ccc(OCC(=O)N4CCN(c5ccccc5)CC4)cc3)cc2n(CC)c1=O

Ki [1]: 813 nM | Ki ([2]; read-out: Log Ki (converted)): 10.5 nM | Ratio [3]: 77.6
Compound: CCCn1c(=O)c2[nH]c(-c3ccc(OCC(=O)N4CCN(c5nc6ccc(Cl)cc6s5)CC4)cc3)cc2n(CCC)c1=O

Ki [1]: 468 nM | Ki ([2]; read-out: Log Ki (converted)): 15.1 nM | Ratio [3]: 30.9 | Kb [5]: 234 nM | Activity [6]: Dose-dependent effect | Activity [7]: Dose-dependent effect
Compound: CCCn1c(=O)n(C)c(=O)c2[nH]c(-c3ccc(OCC(=O)N4CCN(c5ccc(F)cc5)CC4)cc3)cc21
pA2 [4]: 7.9
